Assay results from ChEMBL document CHEMBL4402517, “Rational modification of Mannich base-type derivatives as novel antichagasic compounds: Synthesis, in vitro and in vivo evaluation” (Bioorg Med Chem, 2019).

Columns and labels:
[1] = Mutagenecity against Salmonella typhimurium TA98 assessed as number of colonies at 7.4 ug/plate in presence of Sprague-Dawley rat S9 measured after 48 hrs by Ames test (reference value: 4 +/- 2); format: toxicity, subcellular; conditions: salmonella enterica subsp. enterica serovar typhimurium, s9, 48 h
[2] = (§1) Toxicity in BALB/c mouse infected with Trypanosoma cruzi MHOM/Pe/2011/Arequipa;DTU 5 bloodstream trypomastigote assessed as change in serum alkaline phosphatase level in chronic phase at 20 mg/kg/day, po administered for 5 consecutive days starting from day 70 post infection measured on day 100 post infection relative to control; format: organism-based; conditions: in vivo
[3] = Mutagenecity against Salmonella typhimurium TA 102 assessed as number of colonies at 200 ug/plate in presence of Sprague-Dawley rat S9 with metabolic activation measured after 48 hrs by Ames test (reference value: 72 +/- 1); format: toxicity, subcellular; conditions: salmonella enterica subsp. enterica serovar typhimurium, s9, 48 h
[4] = Mutagenecity against Salmonella typhimurium TA97a assessed as number of colonies at 7.4 ug/plate in absence of Sprague-Dawley rat S9 with metabolic activation measured after 48 hrs by Ames test ( Rvb = 37 +/- 6.5); format: toxicity; conditions: salmonella enterica subsp. enterica serovar typhimurium, s9, 48 h
[5] = Mutagenecity against Salmonella typhimurium TA 100 assessed as number of colonies at 200 ug/plate in presence of Sprague-Dawley rat S9 with metabolic activation measured after 48 hrs by Ames test (reference value: 47.3 +/- 5.7); format: toxicity, subcellular; conditions: salmonella enterica subsp. enterica serovar typhimurium, s9, 48 h
[6] = (§2) Toxicity in BALB/c mouse infected with Trypanosoma cruzi MHOM/Pe/2011/Arequipa;DTU 5 bloodstream trypomastigote assessed as change in serum uric acid level in acute phase at 20 mg/kg/day, po administered for 5 consecutive days starting from day 8 post infection and measured on day 100 post infection by biochemical analysis relative to control; format: organism-based; conditions: in vivo
[7] = Mutagenecity against Salmonella typhimurium TA98 assessed as number of colonies at 7.4 ug/plate in absence of Sprague-Dawley rat S9 measured after 48 hrs by Ames test (reference value: 3 +/- 2.6); format: toxicity; conditions: salmonella enterica subsp. enterica serovar typhimurium, s9, 48 h
[8] = Mutagenecity against Salmonella typhimurium TA97a assessed as number of colonies at 66.7 ug/plate in absence of Sprague-Dawley rat S9 […] measured after 48 hrs by Ames test ( Rvb = 37 +/- 6.5); format: toxicity; conditions: salmonella enterica subsp. enterica serovar typhimurium, s9, 48 h
[9] = Mutagenecity against Salmonella typhimurium TA 102 assessed as number of colonies at 7.4 ug/plate in absence of Sprague-Dawley rat S9 with metabolic activation measured after 48 hrs by Ames test (reference value: 78.7 +/- 7.8); format: toxicity; conditions: salmonella enterica subsp. enterica serovar typhimurium, s9, 48 h
[10] = Mutagenecity against Salmonella typhimurium TA 100 assessed as number of colonies at 7.4 ug/plate in presence of Sprague-Dawley rat S9 with metabolic activation measured after 48 hrs by Ames test (reference value: 47.3 +/- 5.7); format: toxicity, subcellular; conditions: salmonella enterica subsp. enterica serovar typhimurium, s9, 48 h
[11] = Mutagenecity against Salmonella typhimurium TA 100 assessed as number of colonies at 22.2 ug/plate in presence of Sprague-Dawley rat S9 with metabolic activation e measured after 48 hrs by Ames test (reference value: 47.3 +/- 5.7); format: toxicity, subcellular; conditions: salmonella enterica subsp. enterica serovar typhimurium, s9, 48 h
[12] = Mutagenecity against Salmonella typhimurium TA1535 assessed as number of colonies at 66.7 ug/plate in presence of Sprague-Dawley rat S9 measured after 48 hrs by Ames test (reference value: 5 +/- 3.6); format: toxicity, subcellular; conditions: salmonella enterica subsp. enterica serovar typhimurium, s9, 48 h
Trypanosoma cruzi = assay: Antitrypanosomal activity against Trypanosoma cruzi MHOM/Pe/2011/Arequipa;DTU 5 bloodstream trypomastigotes infected in BALB/c mouse assessed as decrease in splenomegaly in acute phase at 20 mg/kg/day, po administered for 5 consecutive days starting from day 8 post infection relative to untreated control; format: functional; design: scale not given: the % may be the effect or the level left
Method in brief: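 Female BALB/c mice (three per group) were infected i.p. with 5 × 10^5 Arequipa trypomastigotes and dosed orally at 20 mg/kg/day for 5 days in 5% DMSO/0.5% HPMC. Controls were uninfected and vehicle-only groups. At the end of the experiment spleens were weighed and expressed as % of body weight.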

[13] = Mutagenecity against Salmonella typhimurium TA 102 assessed as number of colonies at 66.7 ug/plate in presence of Sprague-Dawley rat S9 with metabolic activation measured after 48 hrs by Ames test (reference value: 72 +/- 1); format: toxicity, subcellular; conditions: salmonella enterica subsp. enterica serovar typhimurium, s9, 48 h
[14] = Mutagenecity against Salmonella typhimurium TA1535 assessed as number of colonies at 7.4 ug/plate in absence of Sprague-Dawley rat S9 measured after 48 hrs by Ames test (reference value: 13.3 +/- 2.5); format: toxicity; conditions: salmonella enterica subsp. enterica serovar typhimurium, s9, 48 h
[15] = Mutagenecity against Salmonella typhimurium TA98 assessed as number of colonies at 66.7 ug/plate in absence of Sprague-Dawley rat S9 measured after 48 hrs by Ames test (reference value: 3 +/- 2.6); format: toxicity; conditions: salmonella enterica subsp. enterica serovar typhimurium, s9, 48 h
[16] = Mutagenecity against Salmonella typhimurium TA97a assessed as number of colonies at 200 ug/plate in absence of Sprague-Dawley rat S9 […] measured after 48 hrs by Ames test ( Rvb = 37 +/- 6.5); format: toxicity; conditions: salmonella enterica subsp. enterica serovar typhimurium, s9, 48 h
[17] = Mutagenecity against Salmonella typhimurium TA 102 assessed as number of colonies at 22.2 ug/plate in presence of Sprague-Dawley rat S9 with metabolic activation measured after 48 hrs by Ames test (reference value: 72 +/- 1); format: toxicity, subcellular; conditions: salmonella enterica subsp. enterica serovar typhimurium, s9, 48 h
[18] = Mutagenecity against Salmonella typhimurium TA98 assessed as number of colonies at 200 ug/plate in presence of Sprague-Dawley rat S9 measured after 48 hrs by Ames test (reference value: 4 +/- 2); format: toxicity, subcellular; conditions: salmonella enterica subsp. enterica serovar typhimurium, s9, 48 h
[19] = Mutagenecity against Salmonella typhimurium TA1535 assessed as number of colonies at 7.4 […] in presence of Sprague-Dawley rat S9 measured after 48 hrs by Ames test (reference value: 5 +/- 3.6); format: toxicity, subcellular; conditions: salmonella enterica subsp. enterica serovar typhimurium, s9, 48 h
[20] = Mutagenecity against Salmonella typhimurium TA 100 assessed as number of colonies at 22.2 ug/plate in absence of Sprague-Dawley rat S9 with metabolic activation ug/plate measured after 48 hrs by Ames test (reference value: 35.7 +/- 0.6); format: toxicity; conditions: salmonella enterica subsp. enterica serovar typhimurium, s9, 48 h
[21] = as §2, with “increase” for “change”, “aspartate aminotransferase” for “uric acid”; format: organism-based; conditions: in vivo
[22] = as §2, with “as increase” for “as change”, “serum aspartate aminotransferase” for “serum uric acid”, “measured at” for “measured on”, “day 14” for “day 100”; format: organism-based; conditions: in vivo
[23] = as §2, with “as decrease” for “as change”, “serum total bilirubin” for “serum uric acid”, “measured at” for “measured on”, “day 14” for “day 100”; format: organism-based; design: scale not given: the % may be the effect or the level left; conditions: in vivo
[24] = as §1, with “urea” for “alkaline phosphatase”; format: organism-based; conditions: in vivo
[25] = as §2, with “urea” for “uric acid”; format: organism-based; conditions: in vivo
[26] = as §2, with “serum aspartate aminotransferase” for “serum uric acid”, “measured at” for “measured on”, “day 14” for “day 100”; format: organism-based; conditions: in vivo
[27] = Genotoxicity in Salmonella typhimurium TA1535 harboring pSK1002 assessed as survival at 0.5 mg/ml in absence of Sprague-Dawley rat liver S9 fraction metabolic activation by SOS/umu assay relative to control; format: toxicity; conditions: salmonella enterica subsp. enterica serovar typhimurium, read-out: Survival
Method in brief: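 Survival of S. typhimurium TA1535/pSK1002 exposed to a range of compound concentrations with or without S9 mix in 96-well format. Survival percentage measured as the cytotoxicity arm of the SOS/umu test. Concentrations with survival ≥80% are counted as non-cytotoxic.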

O=C(CCN1CCN(c2ccc(Cl)cc2)CC1)c1ccc(O)cc1
Activity [1]: 6
Activity [2]: > 10%
Activity [3]: 78
Activity [4]: 34.4
Activity [5]: 42.3
Activity [6]: > 10%
Activity [7]: 4
Activity [8]: 31.3
Activity [9]: 72
Activity [10]: 44.7
Activity [11]: 47.3
Activity [12]: 3.3
Activity (Trypanosoma cruzi): 44%
Activity [13]: 72.3
Activity [14]: 2.3
Activity [15]: 4
Activity [16]: 32.3
Activity [17]: 84.7
Activity [18]: 2.7
Activity [19]: 5.5
Activity [20]: 34.3

O=C(Cn1ccnc1[N+](=O)[O-])NCc1ccccc1 [BENZNIDAZOLE]
Activity [21]: <= 10%
Activity [22]: <= 20%
Activity [23]: <= 10%

O=C(CCN1CCN(c2ccc(C(F)(F)F)cc2)CC1)c1ccc(O)cc1
Activity [24]: > 10%
Activity [25]: > 10%
Activity [26]: > 10%
viability at 0.5 mg/ml [27]: 155%
